The text below walks through data of ChEMBL document CHEMBL1833971, “Towards rational design of cannabinoid receptor 1 (CB1) antagonists for peripheral selectivity” (Bioorg Med Chem Lett, 2011).

For one data set, the system named is MDCK. As to the kind of experiment: Permeability from apical to basolateral side of MDR1 transfected MDCK cells at 3.16 uM after 1 hr by LC/MS analysis. The settings on record: dog. In kind it is ADME, cell-based, Canis lupus familiaris. In a few lines: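 MDCK-mdr1 cells grown on filters for 4 days to confluence. Compound added apically at 3.16 μM, incubated 1 hr at 37°C. Apical-to-basal transport quantified by mass spectrometry in MRM mode, tuned per compound by infusion.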

The target in a further data set is Cannabinoid receptor 2 (Homo sapiens, UniProt P34972). As to the kind of experiment: Displacement of [3H]-CP55940 from human CB2 receptor expressed in CHO-K1 cells after 1 hr by liquid scintillation spectrometry. In kind it is cell-based. In a few lines: (§1)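 Membranes from CHO-K1 cells over-expressing CB1 or CB2 used for [3H]CP55940 displacement, giving Ki at each receptor. Selectivity taken as the comparison of the CB2 and CB1 Ki values.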
Sequence of Cannabinoid receptor 2 (P34972 whole entry): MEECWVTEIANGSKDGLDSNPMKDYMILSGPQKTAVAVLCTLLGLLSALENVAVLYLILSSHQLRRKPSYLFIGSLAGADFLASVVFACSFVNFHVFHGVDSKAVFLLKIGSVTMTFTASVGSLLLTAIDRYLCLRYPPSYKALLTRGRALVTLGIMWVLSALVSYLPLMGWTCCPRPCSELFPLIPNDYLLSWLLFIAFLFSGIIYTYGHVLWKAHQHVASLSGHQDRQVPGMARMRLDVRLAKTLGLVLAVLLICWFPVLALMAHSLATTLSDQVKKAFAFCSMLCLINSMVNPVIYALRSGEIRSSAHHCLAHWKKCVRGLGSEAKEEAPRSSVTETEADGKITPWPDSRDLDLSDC
Background: In a radioligand displacement assay an active substance lowers the binding of a labelled ligand.

Data set [1] deals with T1, Cannabinoid receptor 1 (Homo sapiens, UniProt P21554). The experiment in a line: Antagonist activity at human CB1 receptor transfected in CHO-K1 cells co-expressing G-alpha-q16 protein assessed as inhibition of G-alpha-q16 protein-mediated intracellular calcium mobilization. The data set is classed as functional, cell-based. Background: Calcium flux is commonly read through the fluorescence of an indicator in the cells.
T1 sequence (P21554 whole entry): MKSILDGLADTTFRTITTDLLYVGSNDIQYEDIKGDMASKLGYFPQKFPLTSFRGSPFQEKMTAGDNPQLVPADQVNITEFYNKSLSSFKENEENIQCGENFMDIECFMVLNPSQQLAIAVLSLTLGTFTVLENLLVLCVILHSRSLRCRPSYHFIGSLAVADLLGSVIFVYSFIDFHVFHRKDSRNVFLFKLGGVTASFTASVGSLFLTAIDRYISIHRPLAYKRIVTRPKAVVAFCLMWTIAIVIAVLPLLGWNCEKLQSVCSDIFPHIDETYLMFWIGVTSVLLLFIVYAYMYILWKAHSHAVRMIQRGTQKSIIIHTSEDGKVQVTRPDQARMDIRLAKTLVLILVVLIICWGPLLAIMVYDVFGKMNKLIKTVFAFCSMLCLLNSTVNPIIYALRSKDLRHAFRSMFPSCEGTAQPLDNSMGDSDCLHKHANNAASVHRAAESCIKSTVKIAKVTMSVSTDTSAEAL

Data set [2] concerns the target T1, Cannabinoid receptor 1. The experiment in a line: Displacement of [3H]-CP55940 from human CB1 receptor expressed in CHO-K1 cells after 1 hr by liquid scintillation spectrometry. The data set is classed as cell-based.
Data set [3] deals with T1, Cannabinoid receptor 1. The experiment in a line: Displacement of [3H]-SR141716A from human CB1 receptor expressed in CHO-K1 cells after 1 hr by liquid scintillation counting. The data set is classed as cell-based.
The species named for the next data set is Homo sapiens. The experiment in a line: Selectivity ratio of Ki for human CB2 receptor to Ki for human CB1 receptor. In a few lines: as §1

Structures are written as SMILES.

As to `Cc1c(C(=O)NC[C@H]2CC[C@@H](CNS(N)(=O)=O)CC2)nn(-c2ccc(Cl)cc2Cl)c1-c1ccc(Cl)cc1`, the permeability with MDCK is under 1%. Moreover, affinity on Cannabinoid receptor 2 was put at a Ki of 1790 nM.
As for `Cc1c(C(=O)NCc2cccc(CNS(N)(=O)=O)c2)nn(-c2ccc(Cl)cc2Cl)c1-c1ccc(Cl)cc1`, the Ke on Cannabinoid receptor 1 [1] stood at 4.2 µM.
Same read-out and setting: the result for `Cc1c(C(=O)NCc2ccc(CNS(C)(=O)=O)cc2)nn(-c2ccc(Cl)cc2Cl)c1-c1ccc(Cl)cc1` reads 2.93 µM.
In the case of `Cc1c(C(=O)NCC2CCC(CNS(N)(=O)=O)CC2)nn(-c2ccc(Cl)cc2Cl)c1-c1ccc(Cl)cc1` (mixture of isomers), the affinity on Cannabinoid receptor 2 corresponds to a Ki of 2310 nM.
With `Cc1c(C(=O)NC[C@H]2CC[C@@H](CNS(C)(=O)=O)CC2)nn(-c2ccc(Cl)cc2Cl)c1-c1ccc(Cl)cc1`, the Ki (usually the equilibrium dissociation constant of an inhibitor or competing ligand from its target) at Cannabinoid receptor 1 [2] is 36 nM; at Cannabinoid receptor 1 [3], 8 nM; at Cannabinoid receptor 2, 960 nM. Besides, the permeability in the data set with MDCK is under 1%.
`Cc1c(C(=O)NCc2ccc(CNS(N)(=O)=O)cc2)nn(-c2ccc(Cl)cc2Cl)c1-c1ccc(Cl)cc1`: on Cannabinoid receptor 1 [1], the Ke worked out at 0.376 µM.
For the compound `Cc1c(C(=O)NCc2cccc(CNS(C)(=O)=O)c2)nn(-c2ccc(Cl)cc2Cl)c1-c1ccc(Cl)cc1`, on Cannabinoid receptor 1 [1], the Ke stood at 2.83 µM.
Take `Cc1ccc(NC(=O)c2nn(-c3ccc(Cl)cc3Cl)c(-c3ccc(Cl)cc3)c2C)cn1`: the Ratio Ki in the data set filed under Homo sapiens is 39. The figures for the Ki on Cannabinoid receptor 1 [2], on Cannabinoid receptor 1 [3] and on Cannabinoid receptor 2 were 102 nM, 26 nM and 4010 nM, respectively.
`Cc1c(C(=O)NCCCCCCCNS(C)(=O)=O)nn(-c2ccc(Cl)cc2Cl)c1-c1ccc(Cl)cc1` displayed an inhibitory constant (Ki) at Cannabinoid receptor 2 of 780 nM. This lies in the sub-micromolar range.
Consider `Cc1c(C(=O)NCC2CCC(CNS(C)(=O)=O)CC2)nn(-c2ccc(Cl)cc2Cl)c1-c1ccc(Cl)cc1` (mixture of isomers), for which the results for the Ki on Cannabinoid receptor 1 [2], at Cannabinoid receptor 1 [3] and on Cannabinoid receptor 2 were 55 nM, 11 nM and 900 nM, respectively.
In the case of `Cc1c(C(=O)Nc2ccncc2)nn(-c2ccc(Cl)cc2Cl)c1-c1ccc(Cl)cc1`, the Ratio Ki in the data set listed under Homo sapiens was found to be 31. For the same compound, the Ki at Cannabinoid receptor 1 [2] worked out at 56 nM; at Cannabinoid receptor 1 [3], 13 nM; at Cannabinoid receptor 2 it was 1740 nM.
On to `Cc1c(C(=O)Nc2cc[n+]([O-])cc2)nn(-c2ccc(Cl)cc2Cl)c1-c1ccc(Cl)cc1`, for which, in the data set filed under Homo sapiens, the Ratio Ki came to 15. Moreover, the inhibitory constant (Ki) at Cannabinoid receptor 1 [2] was 294 nM; on Cannabinoid receptor 1 [3] it was 61 nM; on Cannabinoid receptor 2, 4520 nM. The Ke at Cannabinoid receptor 1 [1] turned out to be 1.39 µM.
As to `Cc1c(C(=O)Nc2ccc(C)[n+](C)c2)nn(-c2ccc(Cl)cc2Cl)c1-c1ccc(Cl)cc1`, the Ratio Ki in the data set filed under Homo sapiens is 1.3. For the same compound, the Ki on Cannabinoid receptor 1 [2] was found to be 1700 nM; on Cannabinoid receptor 1 [3], 786 nM; on Cannabinoid receptor 2, 2270 nM.
With `Cc1c(C(=O)NCCCN(C)CCCNS(C)(=O)=O)nn(-c2ccc(Cl)cc2Cl)c1-c1ccc(Cl)cc1`, on Cannabinoid receptor 1 [1], the Ke came to 5.34 µM.
Regarding `Cc1c(C(=O)NCCCCCCCNS(N)(=O)=O)nn(-c2ccc(Cl)cc2Cl)c1-c1ccc(Cl)cc1`, the Ratio Ki in the data set listed under Homo sapiens came out at 21. Also, the inhibition constant Ki came out at 49 nM on Cannabinoid receptor 1 [2], 20 nM at Cannabinoid receptor 1 [3] and 1010 nM at Cannabinoid receptor 2. On Cannabinoid receptor 1 [1], the Ke is 0.304 µM.
